Laboratory results reported in ChEMBL document CHEMBL1240400, “Comparative in vitro activities of nemonoxacin (TG-873870), a novel nonfluorinated quinolone, and other quinolones against clinical isolates” (2010).
≈ marks a conversion by molar mass, not a printed value.

Legend:
Assay type in all cases: functional
[1] = test system: Proteus mirabilis; assay: Antibacterial activity against Proteus mirabilis by broth dilution method
[2] = test system: Acinetobacter baumannii; assay: Antibacterial activity against Acinetobacter baumannii by broth dilution method
Method in brief: (§1)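 Broth microdilution per CLSI in panels spanning a dilution range of each agent. Cation-adjusted Mueller-Hinton broth, final inoculum 5 × 10^5 CFU/ml from a 0.5 McFarland suspension. Incubated overnight at 35°C in ambient air, with quality control strains in each run. MIC reported; values at or below the lowest concentration tested are given as that concentration.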

[3] = test system: Citrobacter freundii; assay: Antibacterial activity against Citrobacter freundii by broth dilution method; method in brief: as §1
[4] = test system: Haemophilus influenzae; assay: Antibacterial activity against Haemophilus influenzae by broth dilution method
Method in brief: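 Broth microdilution per CLSI using Haemophilus Test Medium broth, seeded from a 0.5 McFarland suspension. Incubated overnight at 35°C in ambient air, with quality control strains in each run. MIC read against a tested dilution range; values at the low limit are given as the lowest concentration.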

[5] = test system: Pseudomonas aeruginosa; assay: Antibacterial activity against Pseudomonas aeruginosa by broth dilution method
[6] = test system: Escherichia coli; assay: Antibacterial activity against ciprofloxacin susceptible Escherichia coli by broth dilution method; method in brief: as §1
[7] = test system: Streptococcus pyogenes; assay: Antibacterial activity against Streptococcus pyogenes by broth dilution method
Method in brief: (§2)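 Streptococci were tested by CLSI broth microdilution in Mueller-Hinton broth with 3% lysed horse blood, seeded from a 0.5 McFarland suspension. Incubated overnight at 35°C in ambient air, with quality control strains in each run. MIC taken over a per-agent dilution range.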

[8] = test system: Neisseria gonorrhoeae; assay: Antibacterial activity against levofloxacin resistant Neisseria gonorrhoeae isolates by broth dilution method
Method in brief: (§3)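 Neisseria gonorrhoeae clinical isolates tested by CLSI broth microdilution in Mueller-Hinton broth with 3% lysed horse blood, inoculated from a 0.5 McFarland suspension. Plates were incubated overnight at 35°C in 5% CO2, and the MIC was read as the lowest inhibitory concentration. Quality control strains were included in each run.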

[9] = test system: Staphylococcus epidermidis; assay: Antibacterial activity against methicillin resistant coagulase negative Staphylococcus epidermidis by broth dilution method
[10] = test system: Neisseria gonorrhoeae; assay: Antibacterial activity against moxifloxacin resistant Neisseria gonorrhoeae isolates by broth dilution method; method in brief: as §3
[11] = test system: Staphylococcus; assay: Antibacterial activity against methicillin resistant coagulase negative Staphylococcus by broth dilution method
[12] = test system: Escherichia coli; assay: Antibacterial activity against ciprofloxacin resistant Escherichia coli by broth dilution method
Method in brief: (§4)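 Clinical isolates tested by CLSI broth microdilution in panels holding serial twofold drug dilutions in cation-adjusted Mueller-Hinton broth. Final inoculum 5 × 10^5 CFU/ml was made from a 0.5 McFarland suspension. Plates were incubated overnight at 35°C in ambient air, and the MIC was read as the lowest concentration inhibiting growth. Quality control strains were included in each run.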

[13] = test system: Streptococcus viridans; assay: Antibacterial activity against Streptococcus viridans by broth dilution method; method in brief: as §2
[14] = test system: Klebsiella pneumoniae; assay: Antibacterial activity against Klebsiella pneumoniae by broth dilution method; method in brief: as §1
[15] = test system: Streptococcus pneumoniae; assay: Antibacterial activity against Levofloxacin resistant Streptococcus pneumoniae by broth dilution method
Method in brief: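 Streptococcus pneumoniae clinical isolates tested by CLSI broth microdilution. A 0.5 McFarland suspension was diluted into Mueller-Hinton broth with 3% lysed horse blood, then tested against serial drug dilutions. Plates were incubated overnight at 35°C in ambient air, and the MIC was read as the lowest inhibitory concentration. Quality control strains were included in each run.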

[16] = test system: Neisseria gonorrhoeae; assay: Antibacterial activity against ciprofloxacin resistant Neisseria gonorrhoeae isolates by broth dilution method; method in brief: as §3
[17] = test system: Enterobacter cloacae; assay: Antibacterial activity against Enterobacter cloacae by broth dilution method
[18] = test system: Staphylococcus aureus; assay: Antibacterial activity against ciprofloxacin susceptible and methicillin resistant Staphylococcus aureus by broth dilution method; method in brief: as §4
[19] = test system: Staphylococcus aureus; assay: Antibacterial activity against methicillin susceptible Staphylococcus aureus by broth dilution method
[20] = test system: Staphylococcus aureus; assay: Antibacterial activity against ciprofloxacin and methicillin resistant Staphylococcus aureus by broth dilution method; method in brief: as §4

| Compound | MIC50 [1] | MIC90 [1] | MIC50 [2] | MIC90 [2] | MIC50 [3] | MIC90 [3] | MIC50 [4] | MIC90 [4] | MIC50 [5] | MIC90 [5] | MIC50 [6] | MIC90 [6] | MIC50 [9] | MIC90 [9] | MIC50 [11] | MIC90 [11] | MIC90 [12] | MIC50 [14] | MIC90 [14] | MIC50 [17] | also measured |
| --- | --- | --- | --- | --- | --- | --- | --- | --- | --- | --- | --- | --- | --- | --- | --- | --- | --- | --- | --- | --- | --- |
| CO/N=C(\C(=O)N[C@@H]1C(=O)N2C(C(=O)[O-])=C(C[N+]3(C)CCCC3)CS[C@H]12)c1csc(N)n1 | ≤ 0.06 µg/mL | 8 µg/mL (≈ 16.6 µM) | > 8 µg/mL | > 8 µg/mL | ≤ 0.06 µg/mL | > 8 µg/mL | 0.25 µg/mL (≈ 0.52 µM) | 0.5 µg/mL (≈ 1.04 µM) | > 8 µg/mL | > 8 µg/mL |  |  |  |  |  |  |  |  |  |  |  |
| O=C(O)c1cn(C2CC2)c2cc(N3CCNCC3)c(F)cc2c1=O [CIPROFLOXACIN] | 2 µg/mL (≈ 6.04 µM) | > 16 µg/mL | 4 µg/mL (≈ 12.1 µM) | > 16 µg/mL | ≤ 0.06 µg/mL | 2 µg/mL (≈ 6.04 µM) | 0.25 µg/mL (≈ 0.754 µM) | 16 µg/mL (≈ 48.3 µM) | 4 µg/mL (≈ 12.1 µM) | > 16 µg/mL | 0.25 µg/mL (≈ 0.754 µM) | 1 µg/mL (≈ 3.02 µM) | 0.5 µg/mL (≈ 1.51 µM) | > 16 µg/mL | 0.5 µg/mL (≈ 1.51 µM) | > 16 µg/mL | > 16 µg/mL | 4 µg/mL (≈ 12.1 µM) | > 16 µg/mL |  | MIC50 [7]: 1 µg/mL (≈ 3.02 µM); MIC90 [7]: 4 µg/mL (≈ 12.1 µM); MIC [8]: 1 µg/mL (≈ 3.02 µM); MIC [10]: 0.5 µg/mL (≈ 1.51 µM); MIC50 [12]: > 16 µg/mL; MIC50 [13]: 1 µg/mL (≈ 3.02 µM); MIC90 [13]: 4 µg/mL (≈ 12.1 µM); MIC50 [15]: > 16 µg/mL; MIC90 [15]: > 16 µg/mL; MIC [16]: 2 µg/mL (≈ 6.04 µM) |
| CC(C)(O/N=C(\C(=O)N[C@@H]1C(=O)N2C(C(=O)[O-])=C(C[n+]3ccccc3)CS[C@H]12)c1csc(N)n1)C(=O)O [CEFTAZIDIME] | ≤ 1 µg/mL | ≤ 1 µg/mL | 64 µg/mL (≈ 117 µM) | > 128 µg/mL | ≤ 1 µg/mL | 64 µg/mL (≈ 117 µM) | ≤ 1 µg/mL | ≤ 1 µg/mL | 32 µg/mL (≈ 58.5 µM) | > 128 µg/mL | 1 µg/mL (≈ 1.83 µM) | 16 µg/mL (≈ 29.3 µM) |  |  |  |  |  | 16 µg/mL (≈ 29.3 µM) | > 128 µg/mL | 128 µg/mL (≈ 234 µM) | MIC90 [17]: > 128 µg/mL; MIC [6]: 1 µg/mL (≈ 1.83 µM); MIC [4]: ≤ 1 µg/mL |
| Cc1onc(-c2ccccc2)c1C(=O)N[C@@H]1C(=O)N2[C@@H]1SC(C)(C)[C@@H]2C(=O)O [OXACILLIN] |  |  |  |  |  |  |  |  |  |  |  |  | > 8 µg/mL | > 8 µg/mL | > 8 µg/mL | > 8 µg/mL |  |  |  |  | MIC50 [18]: > 8 µg/mL; MIC90 [18]: > 8 µg/mL; MIC50 [19]: 0.5 µg/mL (≈ 1.25 µM); MIC90 [19]: 1 µg/mL (≈ 2.49 µM); MIC [20]: > 8 µg/mL; MIC50 [20]: > 8 µg/mL; MIC90 [20]: > 8 µg/mL |
| CCN1CCN(C(=O)N[C@@H](C(=O)N[C@@H]2C(=O)N3[C@@H]2SC(C)(C)[C@@H]3C(=O)O)c2ccccc2)C(=O)C1=O [PIPERACILLIN] | 32 µg/mL (≈ 61.8 µM) | > 128 µg/mL | > 128 µg/mL | > 128 µg/mL | 16 µg/mL (≈ 30.9 µM) | > 128 µg/mL |  |  | 128 µg/mL (≈ 247 µM) | > 128 µg/mL | > 128 µg/mL | > 128 µg/mL |  |  |  |  | 0.5 µg/mL (≈ 0.966 µM) | > 128 µg/mL | > 128 µg/mL | > 128 µg/mL | MIC90 [17]: > 128 µg/mL; MIC [12]: 2 µg/mL (≈ 3.86 µM) |
